{
  "source": "paper PMC7445463",
  "about": "(Diabetologia, 2020)",
  "key": {"[1]": {"test": "DIO mice under 50% dietary restriction, indirect calorimetry", "assay_type": "in vivo, mouse"}, "DIO C57/B6 mice": {"system": "DIO C57/B6 mice", "test": "gastric emptying and weight in DIO mice", "assay_type": "in vivo, mouse", "settings": "14-day"}, "glucokinase [2]": {"target": "T1, glucokinase (Homo sapiens, UniProt P35557)", "T1 sequence (P35557 1-465)": "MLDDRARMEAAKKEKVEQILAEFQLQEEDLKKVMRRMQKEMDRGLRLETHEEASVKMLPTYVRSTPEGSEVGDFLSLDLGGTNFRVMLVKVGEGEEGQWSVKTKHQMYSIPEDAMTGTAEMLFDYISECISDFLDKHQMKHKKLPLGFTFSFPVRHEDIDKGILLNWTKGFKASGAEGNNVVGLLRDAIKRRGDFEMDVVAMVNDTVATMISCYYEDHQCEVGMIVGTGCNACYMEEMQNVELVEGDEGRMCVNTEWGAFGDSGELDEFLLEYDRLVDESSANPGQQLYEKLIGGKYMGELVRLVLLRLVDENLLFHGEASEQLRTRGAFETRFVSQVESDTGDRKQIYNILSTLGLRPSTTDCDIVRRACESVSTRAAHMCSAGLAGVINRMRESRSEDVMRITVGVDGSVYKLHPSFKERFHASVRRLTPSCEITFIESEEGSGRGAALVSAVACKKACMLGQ", "test": "Simplici-T1 Phase 1b/2 trial", "assay_type": "in vivo"}, "glucokinase [3]": {"target": "T1, glucokinase", "settings": "type 2 diabetes (n=190); cited from earlier work"}, "[4]": {"system": "human ventricular cardiac fibroblasts (HCF)", "test": "Human ventricular cardiac fibroblasts, mRNA expression by RT-qPCR", "assay_type": "cell-based", "settings": "TGF-β treatment; p<0.01"}, "HG-CD34+ stem cells": {"system": "HG-CD34+ stem cells", "test": "ROS production in CD34+ stem cells", "assay_type": "cell-based, human", "settings": "n=3"}, "individuals with obesity": {"system": "individuals with obesity", "assay_type": "in vivo, human"}, "[5]": {"test": "Insulin icodec vs IGlar U100 26-week phase 2 trial", "assay_type": "in vivo, human", "procedure,_shortened": "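Randomized, double-blind, double-dummy, treat-to-target phase 2 trial lasting 26 weeks. Participants were insulin-naïve adults with T2D and HbA1c 7.0-9.5% on metformin ± DPP4i, randomized 1:1 (n=247). Starting doses were 70 U once weekly or 10 U once daily, titrated weekly to a pre-breakfast SMBG target of 3.9-6.0 mmol/L. The primary endpoint was HbA1c change from baseline to week 26; FPG and mean weekly dose over the last two weeks were secondary.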"}, "[6]": {"settings": "stated as background; cited from earlier work"}, "[7]": {"system": "diabetic patients with chronic heart failure", "assay_type": "in vivo, human", "settings": "metformin 2 g/day for 3 months"}, "[8]": {"system": "mouse and human primary PaSC and immortalized imPaSC", "test": "Signalling and gene expression in pancreatic stellate cells", "assay_type": "cell-based", "settings": "Met 0.1-10 mM"}, "[9]": {"test": "Intrajejunal metformin with or without bile exclusion or TCA, T2DM", "assay_type": "in vivo, human", "settings": "1 g intrajejunal; endogenous bile included"}, "[10]": {"test": "Portal vein and arterialized lactate after oral metformin", "assay_type": "in vivo, human", "settings": "90 minutes after 1000 mg oral"}, "[11]": {"test": "42-h fast crossover trial with or without metformin", "assay_type": "in vivo, human", "settings": "1 g twice daily for a week"}, "[12]": {"system": "human hepatocytes (HepG2)", "test": "GDF15 and FGF21 expression in hepatocytes", "assay_type": "cell-based", "settings": "2 mM, up to 24-h"}, "[13]": {"test": "Serum uteroglobin before and after metformin monotherapy", "assay_type": "in vivo, human", "settings": "after 12 months monotherapy; before 14.43±0.97; n=20"}, "human heart": {"system": "human heart", "test": "Metformin uptake in the human heart by PET scanning", "assay_type": "in vivo"}, "[14]": {"system": "patients with type 2 diabetes", "test": "Network meta-analysis of antidiabetic medications on blood pressure", "design": "species or system human", "settings": "frequentist random-effects network meta-analysis, 192 studies"}, "[15]": {"test": "metformin vs placebo crossover in DM and chronic heart failure", "assay_type": "in vivo, human", "settings": "2 g/day, 3 months vs placebo"}, "[16]": {"system": "individuals with type 2 diabetes", "test": "insulin icodec PK/PD trial", "design": "species or system human", "settings": "in vivo"}},
  "note": "Values joined by “and” are separate entries in the source; they are usually repeats but may differ in a detail not shown here. Equal values may be shown once.",
  "data": [
    {"compound": "CC[C@H](C)[C@H](NC(=O)[C@H](CC(C)C)NC(=O)[C@H](Cc1c[nH]c2ccccc12)NC(=O)[C@H](CCC(N)=O)NC(=O)[C@@H](NC(=O)[C@H](Cc1ccccc1)NC(=O)[C@H](C)NC(=O)[C@H](CCCCNC(=O)COCCOCCNC(=O)COCCOCCNC(=O)CC[C@H](NC(=O)CCCCCCCCCCCCCCCCCCC(=O)O)C(=O)O)NC(=O)[C@H](CCC(N)=O)NC(=O)[C@H](C)NC(=O)[C@@H](NC(=O)[C@H](CCCCN)NC(=O)[C@H](CC(=O)O)NC(=O)[C@H](CC(C)C)NC(=O)C(C)(C)NC(=O)[C@@H](NC(=O)[C@H](CO)NC(=O)[C@H](Cc1ccc(O)cc1)NC(=O)[C@H](CC(=O)O)NC(=O)[C@H](CO)NC(=O)[C@@H](NC(=O)[C@H](Cc1ccccc1)NC(=O)[C@@H](NC(=O)CNC(=O)[C@H](CCC(=O)O)NC(=O)C(C)(C)NC(=O)[C@@H](N)Cc1ccc(O)cc1)[C@@H](C)O)[C@@H](C)O)[C@@H](C)CC)[C@@H](C)CC)C(C)C)C(=O)N[C@@H](C)C(=O)NCC(=O)NCC(=O)N1CCC[C@H]1C(=O)N[C@@H](CO)C(=O)N[C@@H](CO)C(=O)NCC(=O)N[C@@H](C)C(=O)N1CCC[C@H]1C(=O)N1CCC[C@H]1C(=O)N1CCC[C@H]1C(=O)N[C@@H](CO)C(N)=O", "note": "[tirzepatide]", "values": [
      {"measurement": "weight loss during dietary restriction", "setting": "[1]; 3 nmol/kg QD, 14 days, vehicle 15.2±1.2, pair fed 17.0±0.7", "value": "22.4±1.3", "unit": "%"},
      {"measurement": "increase of fat utilization vs vehicle", "setting": "[1]; during DR", "value": "more than 30%"},
      {"measurement": "energy expenditure during dietary restriction", "setting": "[1]; reduction, indirect calorimetry", "value": "maintained similar to levels prior to DR"},
      {"measurement": "GE delay after chronic treatment", "setting": "DIO C57/B6 mice", "value": "abolished after 14-day chronic treatment"}
    ]},
    {"compound": "CCCO[C@H]1CC[C@H](N(C(=O)Nc2ncc(SCC(=O)O)s2)C2CCCCC2)CC1", "note": "[TTP399]", "values": [
      {"measurement": "plasma β-hydroxybutyrate or urine ketones vs placebo", "setting": "glucokinase [2]; 12 weeks", "value": "no significant or clinically relevant increases"},
      {"measurement": "severe hypoglycemia", "setting": "glucokinase [2]; 12 weeks", "value": "No incidents"},
      {"measurement": "improvement of TIR 70-180 vs placebo", "setting": "glucokinase [2]; Part 1 (n=19)", "value": 12, "unit": "%"},
      {"measurement": "A1C vs placebo, trial product estimand", "setting": "glucokinase [2]; Part 2 (n=85), 12 weeks", "value": "-0.32% and -0.3%"},
      {"measurement": "improvement of (daytime) TIR", "setting": "glucokinase [2]; Part 2, ITT", "value": 8, "unit": "%"},
      {"measurement": "responders", "setting": "glucokinase [2]; Part 2, placebo 12%", "value": 42, "unit": "%"},
      {"measurement": "A1C vs placebo", "setting": "glucokinase [3]", "value": "−0.9", "unit": "%"}
    ]},
    {"compound": "transforming growth factor beta [TGF-β]", "values": [
      {"measurement": "TNC expression in HCF", "setting": "[4]", "value": "upregulated TNC expression"}
    ]},
    {"compound": "liraglutide", "values": [
      {"measurement": "HG-induced production of ROS", "setting": "HG-CD34+ stem cells", "value": "significant reduction"},
      {"measurement": "change in heart rate during the 1-year treatment phase", "setting": "individuals with obesity; liraglutide 3.0 mg/day, with or without exercise, PLA -0.7", "value": 3.7, "unit": "min⁻¹"},
      {"measurement": "systolic and diastolic BP during the 1-year treatment phase", "setting": "individuals with obesity; no group differences", "value": "decreased"}
    ]},
    {"compound": "Insulin icodec", "values": [
      {"measurement": "estimated treatment ratio of weekly dose vs IGlar U100", "setting": "[5]; 95% CI 0.69, 0.94", "value": 0.81},
      {"measurement": "estimated treatment difference HbA1c vs IGlar U100", "setting": "[5]; 95% CI -0.38, 0.02", "value": -0.18, "unit": "%"},
      {"measurement": "estimated treatment difference FPG vs IGlar U100", "setting": "[5]; 95% CI -0.66, 0.23", "value": -0.22, "unit": "mmol/L"},
      {"measurement": "estimated mean HbA1c at week 26", "setting": "[5]; baseline 8.1 icodec, 8.0 IGlar U100", "value": 6.7, "unit": "%"},
      {"measurement": "estimated mean FPG at week 26", "setting": "[5]; in vivo", "value": 6.84, "unit": "mmol/L"},
      {"measurement": "estimated mean weekly insulin dose, last two weeks", "setting": "[5]; in vivo", "value": 229, "unit": "U/week"},
      {"measurement": "level 2 and 3 hypoglycaemia", "setting": "[5]; on-treatment period", "value": "53 events per 100 patient years of exposure"},
      {"measurement": "estimated mean change in HbA1c from baseline", "setting": "[5]; week 26", "value": -1.33, "unit": "%-points"},
      {"measurement": "terminal half-life", "setting": "[6]", "value": "~ 196 hours"}
    ]},
    {"compound": "CN(C)C(=N)N=C(N)N", "note": "[MET, metformin]", "values": [
      {"measurement": "cardiac functions as assessed by echocardiography and spiroergometry", "setting": "[7]", "value": "did not change"},
      {"measurement": "HbA1c", "setting": "[7]; compared to placebo", "value": "reduced"},
      {"measurement": "levels of yes-associated protein 1 (YAP)", "setting": "[8]", "value": "inhibited"}
    ]},
    {"compound": "CN(C)C(=N)N=C(N)N", "note": "[metformin]", "values": [
      {"measurement": "plasma glucose iAUC 0-180 min", "setting": "[9]", "value": "516 ± 46", "unit": "mmol·min/L"},
      {"measurement": "increase of lactate concentration, arterialized blood", "setting": "[10]", "value": 2, "unit": "%"},
      {"measurement": "increase of lactate concentration, portal vein", "setting": "[10]; n=8 cirrhotic participants", "value": 23, "unit": "%"},
      {"measurement": "serum FGF21", "setting": "[11]; without 146 ± 30", "value": "156 ± 29", "unit": "ng/mL"},
      {"measurement": "serum GDF15", "setting": "[11]; without 607 ± 89", "value": "1004 ± 61", "unit": "ng/mL"},
      {"measurement": "increase of FGF21 mRNA", "setting": "[12]", "value": 12, "unit": "fold"},
      {"measurement": "increase of GDF15 mRNA", "setting": "[12]", "value": 4, "unit": "fold"},
      {"measurement": "serum uteroglobin", "setting": "[13]", "value": "16.47 ± 1.33", "unit": "ng/mL"},
      {"measurement": "metformin uptake in healthy human hearts", "setting": "human heart", "value": "no uptake"},
      {"measurement": "systolic blood pressure, mean difference compared to placebo", "setting": "[14]", "value": -1.21, "unit": "mmHg"},
      {"measurement": "GLP-1 and peptide YY during meal test", "setting": "[15]", "value": "increased"}
    ]},
    {"compound": "insulin icodec", "values": [
      {"measurement": "geometric mean half-life (t½)", "setting": "[16]", "value": 196, "unit": "h"}
    ]}
  ]
}
